Reference: ChEMBL document CHEMBL1134638, “Synthetic 2-aroylindole derivatives as a new class of potent tubulin-inhibitory, antimitotic agents” (J Med Chem, 2001)
≈ marks a conversion by molar mass, not a printed value.

Assays:
[1] = test system: SK-OV-3; assay: In vitro inhibitory activity against SK-OV-3 cells using XTT proliferation assay.; assay type: functional, cell-based; settings: Homo sapiens
How it was run: (§1)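 XTT proliferation assay measuring cellular metabolic activity after 48 h incubation with compound. Compounds dissolved in DMSO at 1 mg/mL stock. IC50 or estimates obtained by nonlinear regression. Each experiment at least in duplicate.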

[2] = test system: HeLa; assay: In vitro inhibitory activity against HeLa/KB cells using XTT proliferation assay.; assay type: functional, cell-based; settings: Homo sapiens; how it was run: as §1
[3] = target: T1, Tubulin beta chain (Bos taurus, UniProt Q6B856); assay: Inhibition of tubulin polymerization.; assay type: functional
[4] = test system: HeLa; assay: In vitro inhibitory activity against HeLa/KB cells using XTT proliferation assay; assay type: functional, cell-based; settings: Homo sapiens; how it was run: as §1
[5] = target: T1, Tubulin beta chain; assay: Inhibition of tubulin polymerization; assay type: functional
How it was run: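 Bovine brain tubulin with MAPs, prepared by polymerization/depolymerization cycles (0.8 mg/mL), incubated with compound (4 µg/mL for screening, a concentration range for IC50). Run in PEM buffer pH 6.6 with 1 mM GTP at 37 °C for 1 h. Microtubules collected on 0.22 µm filters, stained with amido black, eluted, absorbance read at 600 nm.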

[6] = test system: SK-OV-3; assay: In vitro inhibitory activity against SK-OV-3 cells using XTT proliferation assay; assay type: functional, cell-based; settings: Homo sapiens; how it was run: as §1
[7] = test system: Tumor Cell line; assay: Mean cytotoxicity against a panel of human tumor cell lines; assay type: functional
How it was run: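 Modified propidium iodide assay quantifying dead cells by DNA/RNA staining, run on a human tumor cell panel (breast, colon, stomach, lung, melanoma, ovary, renal, soft tissue lines). Growth inhibition expressed as % T/C; IC70 per line from concentration-viability plots. Mean IC70 is the geometric mean across lines; unreached values set to the lowest or highest concentration tested.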

[8] = target: Tubulin beta chain (Bos taurus) (UniProt Q6B856)
[9] = target: Tubulin beta chain (Bos taurus) (UniProt Q6B856); remark: listed apart in the source
[10] = test system: U373 MG; assay: Cell cycle arrest activity against U373 astrocytoma cells.; assay type: functional, cell-based, U-373MG ATCC; settings: Homo sapiens
How it was run: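 U373 cells (5 × 10^6) exposed to compound for 24 h at 37 °C, trypsinised, washed in PBS, fixed in 80% methanol 30 min on ice. Stained with 20 µg/mL propidium iodide plus 1 mg/mL RNase A in PBS/0.1% saponin, 30 min at 37 °C. DNA content read by flow cytometry; G2/M fraction modelled. IC50 by nonlinear regression of dose-response.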

[11] = test system: U373 MG; assay: Cytotoxicity against U373 astrocytoma cells.; assay type: functional, cell-based, U-373MG ATCC; settings: Homo sapiens; how it was run: as §1
[12] = target: Tubulin (Bos taurus, UniProt Q6B856+Q862L2+Q862F3); assay: Inhibition of tubulin polymerization; No effect at a concentration up to 10 uM; assay type: functional

T1 sequence (Q6B856 whole entry): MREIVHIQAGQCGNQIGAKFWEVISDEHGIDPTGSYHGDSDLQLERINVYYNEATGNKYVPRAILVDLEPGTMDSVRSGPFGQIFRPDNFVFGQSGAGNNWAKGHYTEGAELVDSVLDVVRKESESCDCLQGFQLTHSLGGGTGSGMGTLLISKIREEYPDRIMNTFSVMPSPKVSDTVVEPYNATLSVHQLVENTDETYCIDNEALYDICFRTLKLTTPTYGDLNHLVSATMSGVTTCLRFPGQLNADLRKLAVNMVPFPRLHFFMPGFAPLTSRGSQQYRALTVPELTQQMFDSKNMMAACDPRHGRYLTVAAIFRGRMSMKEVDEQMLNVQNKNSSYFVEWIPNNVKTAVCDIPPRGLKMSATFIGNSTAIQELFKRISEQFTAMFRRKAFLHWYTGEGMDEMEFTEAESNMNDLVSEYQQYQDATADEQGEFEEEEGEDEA
Sequence of Tubulin beta chain (Bos taurus) (Q6B856 whole entry): as above

SMILES | IC50 [1] | IC50 [2] | IC50 [3] | other results
COc1ccc2[nH]c(C(=O)c3ccc(C)cc3)cc2c1 | 1880 nM | 380 nM | 1500 nM | 
COc1ccc2[nH]c(C(=O)c3cccc(SC(F)F)c3)cc2c1 |  |  |  | IC50 [4]: 390 nM; IC50 [5]: 2100 nM; IC50 [6]: 360 nM
CCc1ccc(C(=O)c2cc3cc(OC)ccc3[nH]2)cc1 | 11500 nM | 8900 nM | > 10000 nM | 
COc1ccc2[nH]c(C(=O)c3cccc(N)c3)cc2c1 | 230 nM | 340 nM | 990 nM | 
COc1ccc2[nH]c(C(=O)c3ccc(Cl)c(Cl)c3)cc2c1 | 100 nM | 100 nM | 2500 nM | IC70 [7]: 1.34 µg/mL (≈ 4.19 µM)
COc1ccc2[nH]c(C(=O)c3ccccc3N)cc2c1 | 3760 nM | 3760 nM | 6700 nM | IC70 [7]: 1.44 µg/mL (≈ 5.41 µM)
COc1ccc2[nH]c(C(=O)c3ccccc3C)cc2c1 | 380 nM | 1210 nM | 4800 nM | 
CC[C@]1(O)C[C@H]2CN(CCc3c([nH]c4ccccc34)[C@@](C(=O)OC)(c3cc4c(cc3OC)N(C=O)[C@H]3[C@@](O)(C(=O)OC)[C@H](OC(C)=O)[C@]5(CC)C=CCN6CC[C@]43[C@@H]65)C2)C1 |  |  |  | GTPase Activity [8]: 5.3; GTPase Activity [9]: 0.09
COc1ccc2[nH]c(C(=O)c3ccccc3F)cc2c1 | 740 nM | 370 nM | 1000 nM | 
COc1cccc(C(=O)c2cc3cc(OC)ccc3[nH]2)c1 | 11 nM | 11 nM | 530 nM | IC70 [7]: 0.27 µg/mL (≈ 0.96 µM); IC50 [10]: 10.7 nM; IC50 [11]: 28 nM
COc1ccc2[nH]c(C(=O)c3cccc(N)c3C)cc2c1 | 11400 nM | 11400 nM | > 10000 nM | 
COc1ccc2c(c1)cc(C(=O)c1ccccc1)n2CCN1CCOCC1 |  |  |  | IC70 [7]: 2.95 µg/mL (≈ 8.09 µM)
COc1cccc(C(=O)c2cc3cc(C)ccc3[nH]2)c1 | > 12100 nM | > 12100 nM | > 10000 nM | 
CCCC(=O)Oc1cccc(C(=O)c2cc3cc(OC)ccc3[nH]2)c1 | 240 nM | 270 nM | 850 nM | 
COc1ccccc1C(=O)c1cc2ccccc2[nH]1 | > 12700 nM | > 12700 nM | > 10000 nM | 
COc1cc(OC)cc(C(=O)c2cc3cc(OC)ccc3[nH]2)c1 | 19 nM | 19 nM | 810 nM | 
COc1cc(C(=O)c2cc3ccccc3[nH]2)cc(OC)c1OC | 9640 nM | 6420 nM |  | IC50 [12]: No effect
COc1ccc2[nH]c(C(=O)c3cccc(OC)c3OC)cc2c1 | 3200 nM | 6400 nM | > 10000 nM | 

Second part, led by results:

IC50 [1] | IC50 [2] | IC50 [3] | SMILES | other results
30 nM | 30 nM | 860 nM | COc1cc(C(=O)c2cc3cc(C)ccc3[nH]2)cc(OC)c1OC | IC70 [7]: 1.17 µg/mL (≈ 3.6 µM)
1640 nM | 1320 nM | 810 nM | COc1ccc2[nH]c(C(=O)c3ccc(OC)c(OC)c3)cc2c1 | 
30 nM | 30 nM | 1500 nM | COc1ccc2[nH]c(C(=O)c3cccc(C(F)(F)F)c3)cc2c1 | 
7430 nM | 5570 nM |  | COc1ccc2[nH]c(C(=O)c3ccc(F)cc3)cc2c1 | 
8700 nM | 6960 nM |  | COc1ccc2[nH]c(C(=O)c3c(F)cccc3F)cc2c1 | IC50 [12]: No effect
> 10300 nM | > 10300 nM | > 10000 nM | COc1ccc2[nH]c(C(=O)c3cccc([N+](=O)[O-])c3C)cc2c1 | 
110 nM | 36 nM | 1290 nM | COc1ccc2[nH]c(C(=O)c3ccccc3OC)cc2c1 | IC70 [7]: 0.35 µg/mL (≈ 1.24 µM)
